# Compounds with a hit are over-represented: about 1.6% of the library has one in this group of screens.
# pCIP destab – p/CIP-EGFP fusion destabilizers, primary screen, fluorescence, F442A cells. Q05BA5. 16 h. decrease of EGFP signal, % at 10 µM. 0.01% of 290,000 active;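 active = EGFP signal decrease of at least 30% at 10 µM or well 3 SD below plate mean, unless failing retest; inactive = the rest, including hits failing retest or dose response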
# Target sequence (Q05BA5 1-1403): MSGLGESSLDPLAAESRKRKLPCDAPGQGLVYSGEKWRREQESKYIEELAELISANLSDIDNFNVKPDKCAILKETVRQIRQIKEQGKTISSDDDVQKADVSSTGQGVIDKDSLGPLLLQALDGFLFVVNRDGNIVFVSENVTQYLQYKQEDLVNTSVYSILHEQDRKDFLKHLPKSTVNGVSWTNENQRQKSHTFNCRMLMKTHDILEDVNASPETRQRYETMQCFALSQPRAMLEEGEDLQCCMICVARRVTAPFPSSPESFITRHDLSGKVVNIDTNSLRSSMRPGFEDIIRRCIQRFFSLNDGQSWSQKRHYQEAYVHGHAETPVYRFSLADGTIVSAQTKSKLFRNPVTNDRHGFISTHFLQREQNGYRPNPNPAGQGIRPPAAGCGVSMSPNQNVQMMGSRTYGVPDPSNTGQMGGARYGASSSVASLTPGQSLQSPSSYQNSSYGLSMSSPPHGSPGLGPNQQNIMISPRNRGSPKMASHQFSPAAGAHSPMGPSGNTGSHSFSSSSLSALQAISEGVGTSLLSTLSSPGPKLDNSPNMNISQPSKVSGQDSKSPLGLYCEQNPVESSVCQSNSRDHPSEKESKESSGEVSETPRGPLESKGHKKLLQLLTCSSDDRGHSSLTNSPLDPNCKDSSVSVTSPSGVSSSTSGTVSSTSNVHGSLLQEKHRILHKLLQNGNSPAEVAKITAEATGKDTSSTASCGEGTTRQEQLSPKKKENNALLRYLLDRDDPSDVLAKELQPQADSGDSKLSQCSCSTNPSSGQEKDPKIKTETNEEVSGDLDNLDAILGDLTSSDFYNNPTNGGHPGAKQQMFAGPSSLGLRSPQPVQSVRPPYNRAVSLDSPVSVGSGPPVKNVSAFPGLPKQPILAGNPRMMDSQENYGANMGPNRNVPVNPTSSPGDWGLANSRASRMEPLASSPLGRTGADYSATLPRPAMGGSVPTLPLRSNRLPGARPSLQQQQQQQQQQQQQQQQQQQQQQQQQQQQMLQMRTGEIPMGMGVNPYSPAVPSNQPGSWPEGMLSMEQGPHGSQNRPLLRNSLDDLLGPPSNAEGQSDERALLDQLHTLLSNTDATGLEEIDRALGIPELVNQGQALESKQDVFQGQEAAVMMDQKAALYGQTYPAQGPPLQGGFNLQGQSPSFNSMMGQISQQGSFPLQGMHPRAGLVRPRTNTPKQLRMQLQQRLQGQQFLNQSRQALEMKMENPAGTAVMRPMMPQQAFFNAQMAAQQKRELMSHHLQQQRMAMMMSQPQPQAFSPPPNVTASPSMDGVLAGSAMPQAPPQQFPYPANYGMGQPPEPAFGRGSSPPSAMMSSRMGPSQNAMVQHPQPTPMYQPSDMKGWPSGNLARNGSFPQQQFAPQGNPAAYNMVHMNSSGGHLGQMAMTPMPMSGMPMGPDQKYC
# MsrA inhibitor – bovine MsrA enzyme inhibitors, primary screen, biochemical, absorbance, HTS | 0.75% of 360,000 active | Methionine sulfoxide reductase A (Bos taurus) | inhibition, % at 15.5 µM | purified bovine MsrA, absorbance read-out; in the data active = inhibition above about 4.5%;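 also: 0% = vehicle wells with enzyme and 100% = reference inhibitor wells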
# SKN-1 block – suppressors of acrylamide-induced Pgst-4::GFP reporter in worms, primary screen, SKN-1 inhibitor project, whole organism, uHTS, GFP/RFP fluorescence ratio, strain VP596 | C. elegans VP596 Pgst-4::GFP/RFP ratio, 24 h | inhibition, % at 21.8 µM | 0.49% of 360,000 active | AID 624304, 2012;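 active = interference check ratio from 0.5 to 1.5 plus GFP to RFP signal ratio inhibition reaching or exceeding a fixed threshold, cut at about 30% in these data, passing the limit was not always enough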
# MsrA act – bovine MsrA enzyme activators, primary screen, biochemical, absorbance, HTS; purified bovine MsrA, absorbance read-out; activation, % at 10.6 µM; 0.3% of 360,000 active; in the data active = activation above about 7.5%;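 also: 0% = vehicle and 100% = reference activator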
# MT1-MMP act inh – blockers of MT1-MMP proenzyme processing, primary screen, HT1080 RFP-PRO-GFP cells, GFP/RFP fluorescence | Matrix metalloproteinase-14 (Homo sapiens), P50281 | GFP/RFP ratio fluorescence, overnight; percent of plate control window, DMSO zero | GFP/RFP ratio change, % at 20 µM | 0.061% of 360,000 active | AID 651647, 2012;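 active = GFP/RFP ratio change of at least 30% with cell ATP level not reduced by more than half and red fluorescence within 50% of control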
#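 Test system: HT1080 RFP-PRO-GFP cells; Benchmarks: DMSO and RFP-L50D-GFP cell wells; Timing: cells overnight before dosing, compound overnight, 37 °C, 5% CO2; Compound: one 20 µM compound dose with 1% DMSO; Read-out: GFP/RFP fluorescence ratio.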
# MsrA act confirm – bovine MsrA activators, retest, confirmation, biochemical, absorbance, HTS; shares compounds with MsrA act; AID 602270, 2012; purified bovine MsrA, absorbance read-out; activation, % at 10.6 µM; 12% of 1,000 active; in the data active = activation above about 4%;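 also: enzyme coupled to thioredoxin and thioredoxin reductase with NADPH; 0% = vehicle wells and 100% = reference activator wells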
# The depositor's hits bear a star; . = not tested or not shown.
SMILES,pCIP destab,MsrA inhibitor,SKN-1 block,MsrA act,MT1-MMP act inh,MsrA act confirm
c1ccn(-c2ccc(N3CCOCC3)cc2)c1,-9,-1,-3,10*,4,-1
O=C(C[C@H]1C[C@@H]2c3cc(NS(=O)(=O)c4ccccc4)ccc3O[C@@H]2[C@H](CO)O1)N1CCOCC1,.,1,-28,14*,3,-6
C=CCCC1CN(Cc2ccc(OC)cc2)S(=O)(=O)c2c(cccc2N2CCCC2)O1 (stereo not drawn),.,1,.,.,.,.
NC(=O)NCCC1=CCCCC1,-12,0,0,-3,2,.
Cc1ccc(C(=O)N2CCC[C@@H]2C(=O)N2CCC[C@@H]2C(=O)NCc2ccccc2)cc1,.,0,.,.,.,.
O=C(Nc1ccc(Cl)cc1)C1Cc2c(-c3cccc(F)c3)ccnc2O1 (stereo not drawn),.,0,18,-4,10,.
O=C1CCCC(O)=C1N=Nc1ccc(Cl)c(Cl)c1,6,4,-4,-2,1,.
O=C(Cn1c(=O)oc2ccccc21)Nc1n[nH]c(=S)s1,6,2,7,7.9*,1,5.5*
COC(=O)c1ccccc1S(=O)(=O)N1CCC(c2nc3ccccc3o2)CC1,-2,0,8,12*,7,-2
COC(=O)Cn1cnc2c(NC(=O)c3ccccc3)ncnc21,.,0,.,.,.,.
O=C1NC(c2ccc3c(c2)OCO3)c2c(-c3ccccc3)n[nH]c21 (stereo not drawn),.,0,.,.,.,.
COc1ccccc1NC(=O)COC(=O)C12CC3CC(CC(Cl)(C3)C1)C2,-4,-1,-5,15*,1,-2
CSc1nnc2c3c4c(sc3c(=O)n(-c3ccccc3)n12)CC(C)(C)OC4,-10,1,-12,24*,-3,-3
N#Cc1cc2c(N)c(C(=O)Nc3ccccc3)sc2nc1N,-1,.,.,.,.,.
COc1cccc2c(=O)cc(C)n(CC(=O)Nc3ccc(C)c(C)c3)c12,-1,0,17,9.4*,1,0
COC(=O)C1=C(C)N(Cc2ccc(C(F)(F)F)cc2)C(=NCc2ccc3c(c2)OCO3)NC1c1ccccc1C(F)(F)F (stereo not drawn),.,-1,.,.,.,.
O=C(/C=C(\Nc1ccc(Br)c(F)c1)c1ccccc1)c1ccccc1,.,-1,.,.,.,.
Cc1[nH]c2ccccc2c1CC(=O)O,3,1,-10,13*,1,-2
O=C(CSc1ncnc2c1oc1ccccc12)Nc1cccc(C(F)(F)F)c1,0,0,-4,8.8*,2,-2
COc1nccc(C(F)(F)F)c1C(=O)NC(=O)Nc1ccccc1,-4,1,7,9.5*,-1,2
O=C(Nc1ccc(C(=O)N2CCCC2)cc1)c1ccccc1Br,-3,0,-17,-6,-1,.
CCc1ccc(C(O)(C(C)C)C(CN2CCOCC2)c2ccccc2)cc1 (stereo not drawn),-2,1,-12,8.1*,-7,1
COc1cccc(-n2c(=O)c3ccccc3n3c(=S)[nH]nc23)c1,-7,2,-5,3,1,.
CC(=O)Nc1nc2cc3c(cc2s1)OCO3,-2,0,10,-2,0,.
CCCCS(=O)(=O)NCC1CCN(C(=O)C(=O)c2cc3ccccc3o2)CC1,.,2,.,.,.,.
SMILES,pCIP destab,MsrA inhibitor,SKN-1 block,MsrA act,MT1-MMP act inh,MsrA act confirm
CCOC(=O)N[C@H](C(=O)N1CCC[C@H]1C(=O)NC1CCCC1)C1CCCCC1,.,1,.,.,.,.
C=CCNC(=S)Nc1sc2c(c1C(=O)OCC)CC(C)(CC)OC2 (stereo not drawn),2,4.6*,8,3,1,.
S=c1[nH]nc(-c2cccnc2)n1/N=C/c1cccs1,13,0,-22,10*,2,-2
O=c1[nH]c(=S)[nH]cc1Oc1ccc(Cl)cc1Cl,-1,0,-4,8.8*,1,4.7*
CCCCCC(=O)NNC(=S)NC(=O)c1cccc([N+](=O)[O-])c1,-14,1,6,8.9*,6,1
CCOC(=O)Cn1cc(-c2ccccc2)nn1,-14,0,4,8.3*,3,-1
CCCC(=O)Nc1ccc(C(=O)COC(=O)C2=COCCO2)cc1,.,0,-4,8.1*,1,0
CCOc1cc(/C=C2/NC(=S)NC2=O)ccc1OCc1ccc([N+](=O)[O-])cc1,-5,-1,10,-4,-4,.
O=C(O)c1ccc(/C=N/Nc2nc3ccccc3[nH]2)cc1,10,2,-9,-4,-1,.
CN1CCc2c(sc3c2C(=O)NC(c2ccco2)N3)C1 (stereo not drawn),-18,3,30,-3,-20,.
CCC(=O)Nc1ccc2c(c1)C(=O)c1ccccc1C2=O,0,0,11,0,-1,.
Cc1cc(Cl)cc2sc(=S)[nH]c12,.,0,11,8.2*,-2,2
Cc1cc(C)cc(NC(=S)N2CCCC2)c1,-1,1,9,12*,0,-3
CCC(Oc1ccccc1OC)C(=O)Nc1ccc2c(c1)OCCO2 (stereo not drawn),-12,1,1,16*,1,0
COc1ccc2cc3cc(C(=O)NCCCN4CCC(C)CC4)oc3nc2c1,-4,.,2,-9,4,.
CC(C)(C)c1cccc(N/C(=C\C(=O)c2ccccc2)c2ccccc2)c1,.,1,.,.,.,.
Nc1nc2c(ncn2[C@@H]2O[C@H](C(=O)NCC3CCCCC3)[C@@H](O)[C@H]2O)c(=O)[nH]1,.,1,.,.,.,.
COC(=O)C1=C(C)N(C)C(=NCc2ccccc2)NC1c1ccccc1C(F)(F)F (stereo not drawn),.,0,.,.,.,.
C[C@@H]1ON(C)[C@H]2C[C@H]3c4cc(Br)ccc4CCN3C[C@@H]12,.,2,.,.,.,.
COC(=O)CCCNC(=O)c1ccc2oc(CCCc3ccccc3)nc2c1,-6,1,17,11*,3,-2
O=C(COC(=O)c1ccc([N+](=O)[O-])s1)Nc1ccccc1,12,0,3,23*,0,11*
COC(=O)c1sc(=S)n(-c2ccccc2OC)c1N,-31,2,0,-1,5,.
